According to ChEMBL document CHEMBL4411275, “Design, synthesis and biological evaluation of quinoline-indole derivatives as anti-tubulin agents targeting the colchicine binding site” (Eur J Med Chem, 2019):

Experiments:
K562 [1] = assay: Induction of mitochondrial membrane potential loss in human K562 cells assessed as intact mitochondrial membrane at 4 nM after 48 hrs by JC-1 dye-based flow cytometric analysis (RVB = 93.17%)
MDA-MB-231 = assay: Antiproliferative activity against human MDA-MB-231 cells after 72 hrs by MTT assay; type: functional, cell-based; details: MDA-MB-231, 72 h
How it was run: (§1)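 Cells preincubated 24 h at 37 °C, 5% CO₂. Compounds added at several concentrations in medium with 0.1% DMSO for 72 h. MTT (5 mg/mL in PBS) then added for 4 h, and optical density read at 490 nm. IC50 taken from dose-response curves; mean ± SD of at least three independent experiments.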

H22 (Mus musculus) = assay: Antitumor activity against mouse H22 cells xenografted in ICR mouse assessed as reduction in tumor weight at 20 mg/kg/day, iv for 21 days relative to control; design: scale not given: the % may be the effect or the level left
A549/TR = assay: Antiproliferative activity against human taxol-resistant A549/TR cells after 72 hrs by MTT assay; type: functional, cell-based
How it was run: as §1

K562 [2] = assay: Cell cycle arrest in human K562 cells assessed as accumulation of cells at S phase at 2 nM after 48 hrs by propidium iodide staining-based flow cytometric analysis (reference value: 19.93%); type: functional
K562 [3] = assay: Induction of apoptosis in human K562 cells after 48 hrs by […]-based flow cytometric analysis; type: functional, cell-based
HUVEC = assay: Anti-migratory activity in HUVEC after 24 hrs by inverted microscopic analysis; type: functional, cell-based; details: Homo sapiens
How it was run: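 Scratch wound made in monolayers with a 200 μL pipette tip, then washed twice with PBS. Medium with 1, 2 or 4 nM compound added. Phase-contrast images taken at 0 h and 24 h, and the migration distance into the wound measured manually.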

Bel-7402 = assay: Antiproliferative activity against human Bel7402 cells after 72 hrs by MTT assay; type: functional, cell-based; details: Bel-7402, 72 h
How it was run: as §1

Tubulin (Homo sapiens) = Tubulin (Homo sapiens) (UniProt P68371+Q9H4B7+P0DPH7+P68366+Q13509+Q71U36+P04350+Q3ZCM7+P07437+P68363+Q9BQE3+Q6PEY2+Q13885+Q9BVA1+Q9BUF5); assay: Induction of microtubule disruption in human K562 cells after 24 hrs by DAPI staining-based fluorescence assay; type: cell-based
How it was run: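 K562 cells exposed 24 h to 1, 2 or 4 nM compound or 0.1% DMSO. Fixed in 4% paraformaldehyde and blocked 20 min with goat serum at room temperature. Incubated with anti-α-tubulin monoclonal antibody for 2 h at 37 °C, then fluorescent antibody, with DAPI nuclear counterstain. Imaged by confocal microscopy.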

HCT-8 = assay: Antiproliferative activity against human HCT8 cells after 72 hrs by MTT assay; type: functional, cell-based; details: HCT-8, 72 h
How it was run: as §1

[4] = Drug resistance index, ratio of IC50 for taxol-resistant human HCT8/T cells to IC50 for human HCT8 cells; type: functional
How it was run: (§2)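 Resistant and parental sensitive lines exposed to a range of compound concentrations in medium with 0.1% DMSO for 72 h at 37 °C, 5% CO2, after 24 h pre-culture. MTT added for 4 h, absorbance read at 490 nm. IC50 from dose-response curves, at least three independent experiments. DRI = IC50 resistant / IC50 parental.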

K562 [5] = assay: Induction of apoptosis in human K562 cells at 1 nM after 48 hrs by Annexin-V/propidium iodide staining-based flow cytometric analysis (reference value: 5.96%)
K562 [6] = assay: Antiproliferative activity against human K562 cells after 72 hrs by MTT assay; type: functional, cell-based; details: K562, 72 h
How it was run: as §1

[7] = Drug resistance index, ratio of IC50 for ADR-resistant human Bel7402/ADR cells to IC50 for human Bel7402 cells; type: functional
How it was run: as §2

[8] = Drug resistance index, ratio of IC50 for taxol-resistant human A549/TR cells to IC50 for human A549 cells; type: functional
How it was run: as §2

With `C=C(c1ccc2c(ccn2CO)c1)c1cc(C)nc2ccccc12` the Activity (K562 [1]) was 26.27%, the IC50 (MDA-MB-231) was 6 nM and the Activity (H22 (Mus musculus)) was 57.3%. The IC50 (A549/TR) was 119 nM, the Activity (K562 [2]) was 33.21% and the Activity (K562 [3]) was “Dose-dependent effect”. The Activity (HUVEC) was “Dose-dependent effect”, the IC50 (Bel-7402) was 10 nM and the Activity (Tubulin (Homo sapiens)) was “Dose-dependent effect”. The IC50 (HCT-8) was 7 nM, the “Ratio IC50” value [4] was 12.6 and the Activity (K562 [5]) was 25.7%. The IC50 (K562 [6]) was 2 nM, the “Ratio IC50” value [7] was 6.1 and the “Ratio IC50” value [8] was 13.2.
